Assay results published in ChEMBL document CHEMBL1143378, “Inactivation of GABA transaminase by 3-chloro-1-(4-hydroxyphenyl)propan-1-one” (Bioorg Med Chem Lett, 2009).
Calls of active or inactive are those of the source. The calls are words filed in the database; no cut-off is given here.

Columns and labels:
Format in all cases: tissue-based
[1] = target: T1, 4-aminobutyrate aminotransferase, mitochondrial (Rattus norvegicus, UniProt P50554); test: Inhibition of GABA transaminase in rat brain by Kitz-Wilson plot
Procedure, shortened: (§1)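 GABA-T was isolated from rat brain. For time-dependent inactivation, log remaining activity was plotted against time at each inactivator concentration. Inverse slopes were then plotted against inverse inactivator concentration, and K_I and k_inact were taken from a Kitz–Wilson plot.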

[2] = target: 4-aminobutyrate aminotransferase, mitochondrial (Rattus norvegicus) (UniProt P50554); test: (§2) Activity of GABA transaminase in rat brain
[3] = target: T1, 4-aminobutyrate aminotransferase, mitochondrial; test: as §2
[4] = target: 4-aminobutyrate aminotransferase, mitochondrial (Rattus norvegicus) (UniProt P50554); test: Ratio of Kinact to KI for GABA transaminase in rat brain; procedure, shortened: as §1
[5] = target: 4-aminobutyrate aminotransferase, mitochondrial (Rattus norvegicus) (UniProt P50554); test: Inhibition of GABA transaminase in rat brain at 45 uM after 40 mins in presence of alpha-ketoglutarate
Procedure, shortened: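 Rat brain GABA-T was incubated with GABA, inhibitor (45 μM) and varying α-ketoglutarate concentrations together for 40 min before enzyme activity was measured.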

[6] = target: 4-aminobutyrate aminotransferase, mitochondrial (Rattus norvegicus) (UniProt P50554); test: Inhibition of GABA transaminase in rat brain at 60 uM after 30 mins by gel filtration
Procedure, shortened: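 Rat brain GABA-T was incubated with 60 μM inhibitor at 25 °C for 30 min and an aliquot was assayed. The remaining mixture was passed through Sephadex G50 to remove small molecules and assayed again. An identical sample without inactivator served as control. Values are mean ± SEM, n = 6.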

[7] = target: 4-aminobutyrate aminotransferase, mitochondrial (Rattus norvegicus) (UniProt P50554); test: Inhibition of GABA transaminase in rat brain at 30 uM for 40 mins in presence of 30 mM alpha-ketoglutarate
Procedure, shortened: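 Rat brain GABA-T was preincubated with inhibitor (30 μM) for 40 min. Increasing concentrations of α-ketoglutarate, up to 30 mM, were then added and residual activity was measured. A no-inactivator control was run. Values are mean ± SEM, n = 6.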

T1 sequence (P50554 whole entry): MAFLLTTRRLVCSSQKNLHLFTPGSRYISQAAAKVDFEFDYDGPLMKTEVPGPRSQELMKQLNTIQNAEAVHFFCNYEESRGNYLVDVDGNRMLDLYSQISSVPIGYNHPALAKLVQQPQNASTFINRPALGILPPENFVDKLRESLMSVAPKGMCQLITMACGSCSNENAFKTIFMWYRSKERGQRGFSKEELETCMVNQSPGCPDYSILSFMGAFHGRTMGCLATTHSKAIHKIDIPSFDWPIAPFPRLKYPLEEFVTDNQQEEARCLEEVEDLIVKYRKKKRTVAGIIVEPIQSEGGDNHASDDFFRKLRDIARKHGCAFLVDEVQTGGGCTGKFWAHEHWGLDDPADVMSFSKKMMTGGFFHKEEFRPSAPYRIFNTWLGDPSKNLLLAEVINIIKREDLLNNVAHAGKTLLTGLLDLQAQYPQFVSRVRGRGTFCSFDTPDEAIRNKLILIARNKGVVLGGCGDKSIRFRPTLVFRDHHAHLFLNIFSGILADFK
Chain of 4-aminobutyrate aminotransferase, mitochondrial (Rattus norvegicus) (P50554 28-500 limits assumed): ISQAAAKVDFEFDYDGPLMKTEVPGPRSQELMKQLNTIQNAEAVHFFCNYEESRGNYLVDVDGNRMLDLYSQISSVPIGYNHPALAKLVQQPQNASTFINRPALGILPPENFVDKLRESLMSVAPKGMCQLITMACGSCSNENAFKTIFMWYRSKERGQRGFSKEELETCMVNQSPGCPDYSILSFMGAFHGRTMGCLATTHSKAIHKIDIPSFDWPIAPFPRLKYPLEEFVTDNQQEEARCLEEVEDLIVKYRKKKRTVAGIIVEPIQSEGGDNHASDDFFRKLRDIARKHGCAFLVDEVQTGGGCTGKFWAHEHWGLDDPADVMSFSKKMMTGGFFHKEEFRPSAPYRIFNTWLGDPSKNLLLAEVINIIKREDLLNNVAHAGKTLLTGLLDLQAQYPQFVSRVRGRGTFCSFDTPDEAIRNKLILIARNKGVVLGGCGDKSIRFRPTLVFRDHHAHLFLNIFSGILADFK

Kinact [2]	Ki [3]	Ratio [4]	Activity [5]	Activity [6]	Activity [7]	Compound	IC50 [1]
–	–	–	–	–	–	O=Cc1ccc(O)cc1 [4-HYDROXYBENZALDEHYDE]	16.5 µM
0.0457 min⁻¹	24.3 µM	1.88	inactive	Active	Active	O=C(CCCl)c1ccc(O)cc1	3.99 µM
